Results on 50 compounds are retold here after ChEMBL document CHEMBL1671813, “Discovery of potent competitive antagonists and positive modulators of the P2X2 receptor” (J Med Chem, 2011).

The target in one test is T1, P2X purinoceptor 4 (Rattus norvegicus, UniProt P51577).
T1 sequence (P51577 whole entry): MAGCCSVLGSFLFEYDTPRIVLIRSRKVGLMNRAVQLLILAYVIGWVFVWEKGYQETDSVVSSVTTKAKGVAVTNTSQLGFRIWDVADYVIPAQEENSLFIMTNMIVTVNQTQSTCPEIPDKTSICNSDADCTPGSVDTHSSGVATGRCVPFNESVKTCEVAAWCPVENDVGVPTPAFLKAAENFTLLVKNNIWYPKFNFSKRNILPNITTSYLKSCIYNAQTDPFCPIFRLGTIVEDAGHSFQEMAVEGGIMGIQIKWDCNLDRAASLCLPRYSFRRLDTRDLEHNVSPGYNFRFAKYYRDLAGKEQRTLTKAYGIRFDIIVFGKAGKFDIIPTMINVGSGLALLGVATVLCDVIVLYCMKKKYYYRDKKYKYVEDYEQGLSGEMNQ
Put plainly: Antagonist activity against rat P2X4 receptor expressed in Xenopus laevis oocyte assessed as inhibition of ATP-induced inward current by two-electrode voltage-clamp electrophysiology.

The target in another test is T2, P2X purinoceptor 2 (Rattus norvegicus, UniProt P49653).
T2 sequence (P49653 whole entry): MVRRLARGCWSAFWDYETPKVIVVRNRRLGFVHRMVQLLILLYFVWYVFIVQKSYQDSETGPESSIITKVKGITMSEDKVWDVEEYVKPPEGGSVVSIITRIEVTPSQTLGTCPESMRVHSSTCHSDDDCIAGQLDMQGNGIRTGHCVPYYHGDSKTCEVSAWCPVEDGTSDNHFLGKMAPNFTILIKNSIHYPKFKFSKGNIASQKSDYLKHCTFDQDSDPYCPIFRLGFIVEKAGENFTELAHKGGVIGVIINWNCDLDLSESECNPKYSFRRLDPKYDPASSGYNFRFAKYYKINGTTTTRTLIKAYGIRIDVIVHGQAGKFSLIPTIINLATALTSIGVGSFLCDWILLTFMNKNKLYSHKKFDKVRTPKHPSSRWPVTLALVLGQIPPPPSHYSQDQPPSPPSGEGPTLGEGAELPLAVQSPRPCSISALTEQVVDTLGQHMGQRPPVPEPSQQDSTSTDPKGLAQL
Put plainly: Antagonist activity against rat P2X2 receptor expressed in Xenopus laevis oocyte assessed as inhibition of ATP-induced inward current by two-electrode voltage-clamp electrophysiology.

Test [1] has as its target P2Y purinoceptor 6 (Rattus norvegicus) (UniProt Q63371). As to the kind of experiment: Antagonist activity against rat P2Y6 receptor expressed in 1321N1 astrocytoma cells by calcium mobilization assay.
The next test has as its target P2Y purinoceptor 4 (Homo sapiens, UniProt P51582). Put plainly: Antagonist activity against human P2Y4 receptor expressed in 1321N1 astrocytoma cells by calcium mobilization assay. Type of test: functional, cell-based. In a few lines:
(§1)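 Astrocytoma cell lines stably transfected with human P2Y2, human P2Y4 or rat P2Y6 receptor. Inhibition of receptor-mediated intracellular calcium mobilization was measured.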

The target in another test is P2Y purinoceptor 2 (Homo sapiens, UniProt P41231). Put plainly: Antagonist activity against human P2Y2 receptor expressed in 1321N1 astrocytoma cells by calcium mobilization assay. Type of test: functional, cell-based. The method, boiled down: as §1
Chain of P2Y purinoceptor 2 (P41231 whole entry): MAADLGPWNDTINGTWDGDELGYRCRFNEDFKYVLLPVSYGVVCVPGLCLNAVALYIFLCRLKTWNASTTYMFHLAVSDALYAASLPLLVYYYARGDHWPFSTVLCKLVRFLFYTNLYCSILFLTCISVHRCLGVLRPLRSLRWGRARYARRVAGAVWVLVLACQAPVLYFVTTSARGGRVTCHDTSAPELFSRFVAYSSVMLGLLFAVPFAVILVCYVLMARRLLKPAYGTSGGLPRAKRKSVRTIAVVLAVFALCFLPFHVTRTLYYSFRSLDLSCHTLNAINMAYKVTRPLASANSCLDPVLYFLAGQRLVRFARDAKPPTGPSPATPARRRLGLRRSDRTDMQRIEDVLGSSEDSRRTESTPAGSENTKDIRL

pIC50: −log10 of the molar value.

Chain of P2Y purinoceptor 4 (P51582 whole entry): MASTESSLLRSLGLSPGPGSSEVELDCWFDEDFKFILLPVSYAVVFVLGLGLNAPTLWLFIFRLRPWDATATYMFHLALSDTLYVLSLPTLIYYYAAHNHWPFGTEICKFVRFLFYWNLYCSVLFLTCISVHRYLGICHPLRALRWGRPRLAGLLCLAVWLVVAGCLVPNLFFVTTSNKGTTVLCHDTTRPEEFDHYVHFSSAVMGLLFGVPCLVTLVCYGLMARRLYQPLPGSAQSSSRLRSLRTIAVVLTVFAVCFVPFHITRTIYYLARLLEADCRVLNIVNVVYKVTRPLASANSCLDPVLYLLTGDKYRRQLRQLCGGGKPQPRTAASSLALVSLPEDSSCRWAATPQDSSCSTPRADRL

For the compound `Nc1cccc(Nc2cc(S(=O)(=O)O)c(N)c3c2C(=O)c2ccccc2C3=O)c1`, the pIC50 at P2X purinoceptor 4 is under 5.00; at P2X purinoceptor 2, 6.00.
Regarding `Cc1cccc(Nc2cc(S(=O)(=O)O)c(N)c3c2C(=O)c2ccccc2C3=O)c1C`, the pIC50 was under 5.00 on P2X purinoceptor 4 and 6.00 on P2X purinoceptor 2.
On the same counts, the results for `CC(=O)Nc1ccc(Nc2cc(S(=O)(=O)O)c(N)c3c2C(=O)c2ccccc2C3=O)cc1` are under 5.00 and 6.16.
For `Nc1c(S(=O)(=O)O)cc(Nc2ccc(Nc3nc(Cl)nc(Cl)n3)c(S(=O)(=O)O)c2)c2c1C(=O)c1ccccc1C2=O`, in that order: under 5.00 and 5.94.
For `Nc1c(S(=O)(=O)O)cc(Nc2ccccc2C(=O)O)c2c1C(=O)c1ccccc1C2=O`, in that order: under 5.00 and 6.00.
Turning to `Cc1c(N)cccc1Nc1cc(S(=O)(=O)O)c(N)c2c1C(=O)c1ccccc1C2=O`, the negative-log IC50 (pIC50) at P2X purinoceptor 4 was under 5.00; on P2X purinoceptor 2 it was 6.00.
For the compound `Nc1c(S(=O)(=O)O)cc(Nc2ccc(O)cc2)c2c1C(=O)c1ccccc1C2=O`, the pIC50 on P2X purinoceptor 4 is under 5.00; in test [1], 5.28; at P2X purinoceptor 2 it was 6.23; at P2Y purinoceptor 4, 5.65.
Take `Nc1ccc(Nc2cc(S(=O)(=O)O)c(N)c3c2C(=O)c2ccccc2C3=O)cc1S(=O)(=O)O`: the values for the pIC50 on P2X purinoceptor 4 and on P2X purinoceptor 2 were under 5.00 and 6.00, respectively.
On to `Nc1c(S(=O)(=O)O)cc(Nc2cc(Cl)ccc2C(=O)O)c2c1C(=O)c1ccccc1C2=O`, for which the negative-log IC50 (pIC50) is under 5.00 on P2X purinoceptor 4 and 6.00 on P2X purinoceptor 2.
As to `Nc1ccccc1Nc1cc(S(=O)(=O)O)c(N)c2c1C(=O)c1ccccc1C2=O`, the pIC50 at P2X purinoceptor 4 is under 5.00; on P2X purinoceptor 2, 6.00.
As for `CCOP(=O)(Cc1ccc(Nc2cc(S(=O)(=O)O)c(N)c3c2C(=O)c2ccccc2C3=O)cc1)OCC`, the figures for the pIC50 on P2X purinoceptor 4 and at P2X purinoceptor 2 were under 5.00 and 6.00, respectively.
`Nc1c(S(=O)(=O)O)cc(Nc2cccc([N+](=O)[O-])c2)c2c1C(=O)c1ccccc1C2=O`: on P2X purinoceptor 2, the pIC50 is under 6.00.
Consider `Nc1c(S(=O)(=O)O)cc(Nc2ccc(Nc3ncccn3)cc2)c2c1C(=O)c1ccccc1C2=O`, for which the figures for the pIC50 at P2X purinoceptor 4 and at P2X purinoceptor 2 were under 5.00 and under 6.00, respectively.
For `Cc1ccc(Nc2cc(S(=O)(=O)O)c(N)c3c2C(=O)c2ccccc2C3=O)c(C)c1`, in that order: under 5.00 and 6.00.
In the case of `Nc1c(S(=O)(=O)O)cc(Nc2ccc(C(=O)O)cc2)c2c1C(=O)c1ccccc1C2=O`, the pIC50 was under 5.00 on P2X purinoceptor 4 and 6.00 on P2X purinoceptor 2.
On the same counts, the results for `Nc1c(S(=O)(=O)O)cc(Nc2cccc3ccccc23)c2c1C(=O)c1ccccc1C2=O` are under 5.00 and under 5.00.
As for `Nc1c(S(=O)(=O)O)cc(Nc2ccccc2)c2c1C(=O)c1ccccc1C2=O` [ACID BLUE 25], the negative logarithm of the IC50 (pIC50) on P2X purinoceptor 4 is under 5.00; in test [1], 4.07; on P2X purinoceptor 2 it was 6.00.
Turning to `Nc1c(S(=O)(=O)O)cc(Nc2ccccc2S(=O)(=O)O)c2c1C(=O)c1ccccc1C2=O`, the pIC50 at P2X purinoceptor 4 and on P2X purinoceptor 2 was under 5.00 each time.
Turning to `Cc1cc(Nc2ccccc2)c2c(c1N)C(=O)c1ccccc1C2=O`, the pIC50 at P2X purinoceptor 4 and at P2X purinoceptor 2 was under 5.00 throughout.
Turning to `Nc1cc(Nc2cc(S(=O)(=O)O)c(N)c3c2C(=O)c2ccccc2C3=O)cc(C(=O)O)c1`, the pIC50 on P2X purinoceptor 4 is under 5.00; at P2X purinoceptor 2, 6.00.
For `Nc1c(S(=O)(=O)O)cc(Nc2cc(F)cc(F)c2)c2c1C(=O)c1ccccc1C2=O`, the pIC50 at P2X purinoceptor 2 is under 6.00.
As to `COc1cc(Nc2cc(S(=O)(=O)O)c(N)c3c2C(=O)c2ccccc2C3=O)cc(OC)c1`, the pIC50 on P2X purinoceptor 2 is under 6.00.
As to `Nc1c(S(=O)(=O)O)cc(Nc2ccc(Nc3nc(O)nc(O)n3)cc2)c2c1C(=O)c1ccccc1C2=O`, the pIC50 is under 5.00 at P2X purinoceptor 4, 6.71 at P2X purinoceptor 2, 5.00 at P2Y purinoceptor 4 and 4.52 on P2Y purinoceptor 2.
Turning to `Nc1c(S(=O)(=O)O)cc(Nc2cccc(F)c2)c2c1C(=O)c1ccccc1C2=O`, the pIC50 at P2X purinoceptor 2 was under 6.00.
In the case of `Cc1cc(C)c(Nc2cc(S(=O)(=O)O)c(N)c3c2C(=O)c2ccccc2C3=O)c(C)c1N`, the pIC50 at P2X purinoceptor 4 is under 5.00; on P2X purinoceptor 2, 6.00.
`COc1ccc(Nc2cc(S(=O)(=O)O)c(N)c3c2C(=O)c2ccccc2C3=O)cc1`: the pIC50 at P2X purinoceptor 4 was under 5.00; at P2X purinoceptor 2 it was 5.76.
For `COc1ccccc1Nc1cc(S(=O)(=O)O)c(N)c2c1C(=O)c1ccccc1C2=O`, in that order: under 5.00 and 5.70.
`Nc1c(S(=O)(=O)O)cc(Nc2ccccc2O)c2c1C(=O)c1ccccc1C2=O`: the pIC50 was under 5.00 on P2X purinoceptor 4 and 6.00 on P2X purinoceptor 2.
For `CCOc1ccccc1Nc1cc(S(=O)(=O)O)c(N)c2c1C(=O)c1ccccc1C2=O`, in that order: under 5.00 and 6.00.
Regarding `Nc1c(S(=O)(=O)O)cc(Nc2ccc(Oc3ccccc3)cc2)c2c1C(=O)c1ccccc1C2=O`, the pIC50 on P2X purinoceptor 4 was under 5.00; on P2X purinoceptor 2, 6.00.
In the case of `Nc1c(S(=O)(=O)O)cc(Nc2ccc(S(=O)(=O)O)c(Nc3nc(O)nc(O)n3)c2)c2c1C(=O)c1ccccc1C2=O`, the pIC50 on P2X purinoceptor 2 is 6.52.
Regarding `Nc1c(S(=O)(=O)O)cc(Nc2ccc(CC(=O)O)cc2)c2c1C(=O)c1ccccc1C2=O`, the pIC50 at P2X purinoceptor 4 is under 5.00; at P2X purinoceptor 2, 6.00.
For `Cc1ccc(Nc2cc(S(=O)(=O)O)c(N)c3c2C(=O)c2ccccc2C3=O)cc1`, in that order: under 5.00 and 6.00.
On the same counts, the results for `Nc1c(S(=O)(=O)O)cc(Nc2ccc(F)cc2)c2c1C(=O)c1ccccc1C2=O` are under 5.00 and 6.00.
Consider `Cc1cccc(Nc2cc(C)c(N)c3c2C(=O)c2ccccc2C3=O)c1`, for which the pIC50 at P2X purinoceptor 4 and at P2X purinoceptor 2 was under 5.00 each time.
Regarding `Nc1cc(Nc2cc(S(=O)(=O)O)c(N)c3c2C(=O)c2ccccc2C3=O)ccc1S(=O)(=O)O`, the pIC50 at P2X purinoceptor 4 was under 5.00; on P2X purinoceptor 2, 6.00.
For `Nc1c(S(=O)(=O)O)cc(Nc2ccc(O)c(C(=O)O)c2)c2c1C(=O)c1ccccc1C2=O`, in that order: under 5.00 and 6.00.
Turning to `Nc1c(S(=O)(=O)O)cc(Nc2cccc(Br)c2)c2c1C(=O)c1ccccc1C2=O`, the figures for the pIC50 on P2X purinoceptor 4 and at P2X purinoceptor 2 were under 5.00 and 6.00, respectively.
Turning to `Nc1c(S(=O)(=O)O)cc(Nc2cccc(Cl)c2)c2c1C(=O)c1ccccc1C2=O`, the figures for the pIC50 (in test [1]; at P2X purinoceptor 2; at P2Y purinoceptor 4) were under 5.00, 7.00 and 4.66, respectively.
Regarding `Nc1c(S(=O)(=O)O)cc(Nc2ccc(S(=O)(=O)O)cc2)c2c1C(=O)c1ccccc1C2=O`, the values for the pIC50 at P2X purinoceptor 4 and on P2X purinoceptor 2 were under 5.00 and 6.00, respectively.
Consider `Cc1cc(C)c(Nc2cc(S(=O)(=O)O)c(N)c3c2C(=O)c2ccccc2C3=O)c(C)c1` [ACID BLUE 129], for which the pIC50 on P2X purinoceptor 4 was under 5.00; on P2X purinoceptor 2, 6.00.
`Nc1c(S(=O)(=O)O)cc(Nc2cccc(C(F)(F)F)c2)c2c1C(=O)c1ccccc1C2=O`: the pIC50 on P2X purinoceptor 2 was under 6.00.
As to `Nc1c(S(=O)(=O)O)cc(Nc2ccc(Cl)cc2C(=O)O)c2c1C(=O)c1ccccc1C2=O`, the figures for the pIC50 at P2X purinoceptor 4 and on P2X purinoceptor 2 were under 5.00 and 6.00, respectively.
For `Nc1c(S(=O)(=O)O)cc(NC2CCCCC2)c2c1C(=O)c1ccccc1C2=O`, in that order: under 5.00 and 6.00.
With `Nc1c(S(=O)(=O)O)cc(Nc2ccc(Nc3ncccn3)c(S(=O)(=O)O)c2)c2c1C(=O)c1ccccc1C2=O`, the pIC50 on P2X purinoceptor 4 is under 5.00; on P2X purinoceptor 2 it was 6.00.
Consider `Nc1c(S(=O)(=O)O)cc(Nc2ccc(Nc3nc(Cl)nc(Nc4ccccc4S(=O)(=O)O)n3)c(S(=O)(=O)O)c2)c2c1C(=O)c1ccccc1C2=O` [CIBACRON BLUE 3GA], for which the pIC50 at P2X purinoceptor 4 was 4.40; on P2X purinoceptor 2 it was under 6.00.
For `CCc1cccc(Nc2cc(S(=O)(=O)O)c(N)c3c2C(=O)c2ccccc2C3=O)c1`, the negative logarithm of the IC50 (pIC50) at P2X purinoceptor 2 was under 6.00.
Regarding `Cc1ccccc1Nc1cc(S(=O)(=O)O)c(N)c2c1C(=O)c1ccccc1C2=O`, the pIC50 was under 5.00 at P2X purinoceptor 4 and 6.00 at P2X purinoceptor 2.
On the same counts, the results for `Nc1c(S(=O)(=O)O)cc(Nc2cccc(C(=O)O)c2)c2c1C(=O)c1ccccc1C2=O` are under 5.00 and 6.00.
Regarding `Nc1ccc(Nc2cc(S(=O)(=O)O)c(N)c3c2C(=O)c2ccccc2C3=O)cc1`, the pIC50 at P2X purinoceptor 4 and on P2X purinoceptor 2 was under 5.00 in each case.
